Assay results taken from ChEMBL document CHEMBL3853270, “Influence of Birch Bark Triterpenes on Keratinocytes and Fibroblasts from Diabetic and Nondiabetic Donors” (2016).
Calls of active or inactive are those of the source. The calls are words filed in the database; no cut-off is given here.

Columns and labels:
Assay type in all cases: functional
Keratinocyte [1] = test: Effect on cellular connection related gene expression in diabetic adult human primary keratinocytes assessed as CLDN4 mRNA levels at 9.81 uM after 6 hrs by qPCR analysis
Keratinocyte [2] = test: Effect on pro-inflammatory related gene expression in diabetic adult human primary keratinocytes assessed as IL1R1 mRNA levels at 9.81 uM after 6 hrs by qPCR analysis
Fibroblast [3] = test: Effect on pro-inflammatory related gene expression in non-diabetic young human primary fibroblasts assessed as IL1R1 mRNA levels at 1.96 uM after 6 hrs by qPCR analysis
Fibroblast [4] = test: Effect on MMP1 mRNA expression levels in non-diabetic young human primary fibroblasts at 1.96 uM after 6 hrs by qPCR analysis
In short: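 Primary dermal fibroblasts from one nondiabetic young, one nondiabetic adult and one diabetic adult donor; 320 000 cells per sample, 6 h at 1.96 or 9.81 μM. RNA measured on a high-throughput qPCR chip. Fold change versus 0.1% DMSO control, four independent experiments, SD, one-way ANOVA with Bonferroni post-test.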

Fibroblast [5] = test: Effect on chemokines related gene expression in non-diabetic young human primary fibroblasts assessed as WDR26 mRNA levels at 1.96 uM after 6 hrs by qPCR analysis
In short: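 Primary human dermal fibroblasts (young or adult nondiabetic, adult diabetic donor) were treated for 6 h against a 0.1% DMSO solvent control. RNA from 320 000 cells per sample was measured by Fluidigm Biomark high-throughput qPCR. Values are fold change relative to solvent control, from four independent experiments, with SD. One-way ANOVA with Bonferroni post-test was applied.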

Fibroblast [6] = test: Effect on antioxidant related gene expression in non-diabetic young human primary fibroblasts assessed as NFE2L2 mRNA levels at 1.96 uM after 6 hrs by qPCR analysis
[7] = Upregulation of wound healing activity related soluble ICAM1 protein levels in non-diabetic adult human primary keratinocytes at 1.96 uM after 24 hrs by bead-based suspension array analysis; conditions: Keratinocyte
[8] = Effect on wound healing activity in diabetic adult human primary fibroblasts assessed as upregulation of soluble ICAM1 protein levels at 1.96 uM after 24 hrs by bead-based suspension array analysis; conditions: Fibroblast

For C=C(C)[C@@H]1CC[C@]2(CO)CC[C@]3(C)[C@H](CC[C@@H]4[C@@]5(C)CC[C@H](O)C(C)(C)[C@@H]5CC[C@]43C)[C@@H]12 [BETULIN], the “fold change (FC)” value (Keratinocyte [1]) was 2.1, the “fold change (FC)” value (Keratinocyte [2]) was 0.9 and the “fold change (FC)” value (Fibroblast [3]) was 3.7. The “fold change (FC)” value (Fibroblast [4]) was 0.8, the “fold change (FC)” value (Fibroblast [5]) was 1.1 and the “fold change (FC)” value (Fibroblast [6]) was 1.2. The Activity [7] was “Active” and the Activity [8] was “Active”.
